SR-BI DiI-HDL act: activators of SR-BI mediated DiI-HDL uptake, primary screen, ldlA[mSR-BI] CHO cells, DiI fluorescence; AID 504775, 2011; activation, % at 12.5 µM; 3 h; 100 = double the neutral-control signal; 320,000 compounds, 0.096% hits;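 active = mean replicate activation of at least 60% and every replicate at or above 60%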
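Test system: SR-BI-overexpressing, LDLR-lacking CHO cells. Measured by: DiI fluorescence, bottom read. Medium: Ham's F12 with 0.5% BSA, HEPES 25 mM, pH 7.4. Timing: 3 h uptake period with compound, 37 °C.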
SR-BI HDL uptake: inhibitors of SR-BI mediated HDL lipid uptake, primary screen, ldlA[mSR-BI] cells, fluorescence, single point | Scavenger receptor class B member 1 (Mus musculus), Q61009 | ldlA[mSR-BI] CHO cells, DiI-HDL uptake fluorescence, 3 h | inhibition, % at 12.5 µM | 320,000 compounds, 0.96% hits | AID 488896, 2010;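 active = mean replicate inhibition of at least 70% and a set share of replicates each scoring 70 or more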
Target sequence (Q61009 whole entry, looked up): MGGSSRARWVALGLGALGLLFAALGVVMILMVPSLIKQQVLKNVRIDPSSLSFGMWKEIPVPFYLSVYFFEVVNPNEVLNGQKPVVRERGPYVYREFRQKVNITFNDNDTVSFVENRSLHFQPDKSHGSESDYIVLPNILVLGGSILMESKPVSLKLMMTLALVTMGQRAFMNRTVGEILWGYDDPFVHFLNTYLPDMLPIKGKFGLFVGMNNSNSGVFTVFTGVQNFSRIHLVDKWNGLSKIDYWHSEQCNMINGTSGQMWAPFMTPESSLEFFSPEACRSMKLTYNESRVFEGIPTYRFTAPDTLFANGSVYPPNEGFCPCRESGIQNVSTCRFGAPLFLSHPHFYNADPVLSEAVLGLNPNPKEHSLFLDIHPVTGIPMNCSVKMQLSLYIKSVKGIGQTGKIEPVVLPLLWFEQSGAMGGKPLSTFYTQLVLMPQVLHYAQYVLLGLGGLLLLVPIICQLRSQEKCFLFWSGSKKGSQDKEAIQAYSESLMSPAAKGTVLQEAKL
PglD inh: C. jejuni PglD acetyltransferase inhibitors, primary screen, biochemical, DTNB colorimetric, single point. purified PglD enzyme, DTNB colorimetric CoA detection. inhibition, % at 12.5 µM. 360,000 compounds, 0.098% hits. AID 602405, 2012; in the data active = inhibition above about 16%, passing the limit was not always enough
HIV Env fusion: inhibitors of HIV-1 Env-driven cell-cell fusion, primary screen, HeLa-JRFL effector, CEM21 target cells, luciferase; inhibition, % at 12.3 µM; 360,000 compounds, 1.1% hits;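 active = mean replicate inhibition score of at least 50 and every replicate individually at or above 50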
N-glyco inh: increase of ERlucT glycosylation luciferase signal, primary screen, N-linked glycosylation inhibitor project, D54 ERlucT cells, luminescence, set 2; D54 ERlucT glycosylation luciferase reporter, 24 h; percent of 100 nM tunicamycin response; reporter increase, % at 12.5 µM; 360,000 compounds, 0.23% hits;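 active = mean luciferase reporter signal, scaled so untreated is 0 and the glycosylation-blocking control 100, at or above a set limit in every replicate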;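 also: luciferase carries N-glycosylation sites so blocking glycosylation raises the light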
Rtt109 Vps75: inhibitors of C. albicans Rtt109/Vps75 HAT, primary screen, biochemical, ThioGlo CoA-SH fluorescence, plate reader; Histone acetyltransferase RTT109 (Candida albicans (strain SC5314 / ATCC MYA-2876)), …; purified Rtt109/Vps75, 4 h; inhibition, % at 34.9 µM; 330,000 compounds, 0.16% hits;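 active = inhibition of at least 50% in every replicate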
Each line names hits and unclear results; the compound was inactive in the other large screens; [ ] = dose if it differs, or a comment. In the library only some 1.9% were active in any assay of this set; here they are far more common.

Cc1cc(/C=N/n2cnnc2)c(C)n1-c1ccc(OCc2ccc(F)cc2)cc1	HIV Env fusion 66
N#CC(C(=O)Nc1cccc(Cl)c1)=C1Nc2ccccc2N1	SR-BI HDL uptake 73 (no result: HIV Env fusion)
CNC[C@H]1Oc2ccc(NS(=O)(=O)c3ccc(C)cc3)cc2C(=O)N([C@@H](C)CO)C[C@@H]1C	none (no result: SR-BI DiI-HDL act, SR-BI HDL uptake, HIV Env fusion, N-glyco inh, Rtt109 Vps75)
CCS(=O)(=O)c1ncc(Cl)c(C(=O)Nc2ccc(S(=O)(=O)N(C)c3ccccc3)cc2)n1	SR-BI HDL uptake 86, HIV Env fusion inconclusive
Cc1ccc(S(=O)(=O)N2CCC(=O)N(C(COCc3cccc(C(F)(F)F)c3)Cc3ccccc3)CC2)cc1 (centres undefined)	HIV Env fusion 56
CCOc1cc(NC(=S)Nc2ccccc2OC)c(OCC)cc1NC(=O)c1ccccc1C	SR-BI HDL uptake 87
CCCCOP(=O)(c1ccc(N(C)C)cc1)C(O)c1c(Cl)cccc1Cl (centres undefined)	HIV Env fusion 59
Cc1c(C(=O)N2CCCCC2)sc(NC(=O)C(C)C)c1C#N	none (no result: PglD inh, HIV Env fusion)
COC(=O)c1c(NC(=S)Nc2ccccc2Cl)sc(C)c1C	SR-BI HDL uptake 75 (no result: HIV Env fusion)
CSCCC(NC(=O)c1ccc(Cl)cc1Cl)C(=O)N1CCN(C(=O)c2ccccc2)CC1 (centres undefined)	SR-BI HDL uptake 78 (no result: HIV Env fusion)
C/C(CC(=O)Nc1ccccn1)=N\NC(=O)c1ccc2ccccc2c1	none (no result: PglD inh)
Cc1nc2c(ccc3nc(NC(=O)c4ccc5c(c4)OCCO5)sc32)s1	SR-BI HDL uptake 75 (no result: PglD inh, HIV Env fusion)
COc1ccc2[nH]c(=O)c(CN(CCO)S(=O)(=O)c3c(C)ccc4nsnc34)cc2c1	none (no result: PglD inh)
COc1ccc(C2CC(=O)C(C=NCCO)=C(O)C2)cc1 (centres undefined)	Rtt109 Vps75 54
N#Cc1ccc(-c2csc(NC3=NCCCCC3)n2)cc1	SR-BI HDL uptake 75 (no result: PglD inh)
O=C(NNC(=O)c1ccccc1O)c1ccc(Cl)cc1	SR-BI HDL uptake 88
COc1ccccc1-c1ccc([C@H]2[C@@H](CO)N(C(=O)C3CCCC3)[C@H]2C#N)cc1	none (no result: SR-BI DiI-HDL act, SR-BI HDL uptake, PglD inh, N-glyco inh, Rtt109 Vps75)
C[C@H](CO)N1C[C@H](C)[C@@H](CN(C)C(=O)Nc2ccc(C(F)(F)F)cc2)OCCCC[C@H](C)Oc2ccc(NC(=O)c3ccccc3)cc2C1=O	HIV Env fusion 61.0[16.7 µM] (no result: SR-BI DiI-HDL act, SR-BI HDL uptake, N-glyco inh, Rtt109 Vps75)
Cc1ccc(S(=O)(=O)Nc2ccc3c(c2)C(=O)N([C@@H](C)CO)C[C@@H](C)[C@H](CN(C)C(=O)Nc2ccc(F)cc2)OCCCC[C@@H](C)O3)cc1	none (no result: SR-BI DiI-HDL act, SR-BI HDL uptake, N-glyco inh, Rtt109 Vps75)
Cc1cccn2c(=O)c3cc(C(=O)N4CCCC(C)C4)sc3nc12 (centres undefined)	none
CCS(=O)(=O)N1CCCCN2[C@@H](CO)[C@@H](c3ccc(-c4ccccc4F)cc3)[C@@H]2C1	none (no result: SR-BI DiI-HDL act, SR-BI HDL uptake, HIV Env fusion, N-glyco inh, Rtt109 Vps75)
CCCNC(=O)C[C@@H]1C[C@@H]2c3cc(NC(=O)Cc4ccncc4)ccc3O[C@@H]2[C@@H](CO)O1	HIV Env fusion 93[16.7 µM] (no result: SR-BI DiI-HDL act, SR-BI HDL uptake, N-glyco inh, Rtt109 Vps75)
O=C(C[C@H]1CC[C@H]2[C@@H](COC[C@@H](O)CN2S(=O)(=O)c2ccc(Oc3ccccc3)cc2)O1)NC1CCC1	none (no result: SR-BI DiI-HDL act, SR-BI HDL uptake, HIV Env fusion, N-glyco inh, Rtt109 Vps75)
COc1ccccc1-c1nnc(Sc2nc([N+](=O)[O-])nn2C)o1	HIV Env fusion 126 (no result: PglD inh)
COc1ccc(CNC(=O)CC2C(=O)NCCN2C2Cc3ccccc3C2)cc1 (centres undefined)	HIV Env fusion 61
O=C(C[C@H]1CC[C@H]2[C@@H](COC[C@@H](O)CN2S(=O)(=O)c2ccc(F)cc2)O1)N1CCc2ccccc2C1	none (no result: SR-BI DiI-HDL act, SR-BI HDL uptake, HIV Env fusion, N-glyco inh, Rtt109 Vps75)
Cn1cc(/C=C/c2cc[n+](C)cc2)c2cc(F)ccc21	none (no result: SR-BI DiI-HDL act, SR-BI HDL uptake, HIV Env fusion)
C[n+]1ccc(/C=C/c2c[nH]c3ccc(F)cc23)cc1	HIV Env fusion 59 (no result: SR-BI DiI-HDL act, SR-BI HDL uptake)
COc1ccc(S(=O)(=O)N2CCC3(CC2)CN(C(=O)c2cccnc2)[C@@H](CO)c2c3c3ccc(OC)cc3n2C)cc1	none (no result: SR-BI DiI-HDL act, SR-BI HDL uptake, PglD inh, N-glyco inh, Rtt109 Vps75)
Cc1ccc(C(=O)Nc2sc3c(c2C(=O)NCc2ccco2)CCCC3)cc1	none
CC[C@@]12C(=O)N(c3ccccc3)C(=O)N1[C@H](c1ccc(OC)cc1)[C@@H]1C(=O)N(C(C)(C)C)C(=O)[C@@H]12	HIV Env fusion 73
CCOC(=O)c1ccc2c(c1)n(CC)c(/C=C/N(C)c1ccccc1)[n+]2CC	none
O=C(c1ccc(Cl)c(Cl)c1)N1CCC(=O)N(C(COCc2cccc(C(F)(F)F)c2)Cc2ccccc2)CC1 (centres undefined)	HIV Env fusion 80
CCCNC(=O)C[C@H]1CC[C@H]2[C@H](COc3ccc(NS(=O)(=O)CC)cc3C(=O)N2C)O1	none (no result: SR-BI DiI-HDL act, SR-BI HDL uptake, N-glyco inh, Rtt109 Vps75)
CC(C)NC(=O)Nc1ccc2c(c1)C(=O)N([C@@H](C)CO)C[C@@H](C)[C@H](CN(C)C(=O)NC(C)C)OCCCC[C@H](C)O2	none (no result: SR-BI DiI-HDL act, SR-BI HDL uptake, N-glyco inh, Rtt109 Vps75)
COc1ccc(OC)c(CN2CCN(C(=O)c3cccc(S(=O)(=O)Nc4ccccc4OC)c3)CC2)c1	SR-BI HDL uptake 77 (no result: PglD inh)
COc1cc(C(=O)Nc2nccs2)ccc1OCc1c(C)noc1C	SR-BI HDL uptake 76 (no result: HIV Env fusion)
C[C@@H]1CN([C@H](C)CO)C(=O)c2cc(NC(=O)Cc3ccccc3)ccc2O[C@@H](C)CCCCO[C@H]1CN(C)C(=O)c1ccccc1	none (no result: SR-BI DiI-HDL act, SR-BI HDL uptake, N-glyco inh, Rtt109 Vps75)
COc1ccc(-c2nc(CS(=O)CC(=O)NCc3ccco3)c(C)o2)cc1OC (centres undefined)	HIV Env fusion 73
Cn1c(Cc2ccccc2)nnc1SCC(=O)N1CCN(c2ccccc2)CC1	none (no result: HIV Env fusion, Rtt109 Vps75)
CC(=O)C1=CN(Cc2ccccc2)CCC1=O	SR-BI DiI-HDL act 245
COc1ccc(S(=O)(=O)N(C)C[C@H]2Oc3c(NC(=O)c4ccncc4)cccc3C(=O)N([C@@H](C)CO)C[C@H]2C)cc1	none (no result: SR-BI DiI-HDL act, SR-BI HDL uptake, HIV Env fusion, N-glyco inh, Rtt109 Vps75)
O=C(N/N=C/c1sc2ccccc2c1O)c1cccc2ccccc12	SR-BI HDL uptake 106 (no result: PglD inh)
O=C(N/N=C/c1ccc(F)cc1)c1ccccc1	none (no result: PglD inh)
Cc1cc(Cl)cc(C)c1OCCOCCNCc1ccccc1	HIV Env fusion inconclusive
C[C@@H]1CN([C@@H](C)CO)C(=O)Cc2cc(N(C)C)ccc2O[C@@H]1CN(C)C(=O)Nc1ccc(F)cc1	none (no result: SR-BI DiI-HDL act, SR-BI HDL uptake, HIV Env fusion, N-glyco inh, Rtt109 Vps75)
COc1cc(NC2CCCCC2O)c2nc(-c3ccc(Cl)cc3)ccc2c1 (centres undefined)	SR-BI HDL uptake 80.1
CCN(c1ccccc1)S(=O)(=O)c1ccc(NC(=O)c2nc(S(C)(=O)=O)ncc2Cl)cc1	none (no result: HIV Env fusion)
COc1ccc(C(=O)C2CCN(C(=O)c3ccc(C)cc3)CC2)cc1	HIV Env fusion 86
